In ChEMBL document CHEMBL3817745, “Structure-Activity Relationship for the 4(3H)-Quinazolinone Antibacterials” (J Med Chem, 2016):
In brackets after ≈: the same amount, converted by molar mass. Activity calls are given as the source filed them. No cut-off for these calls is given here.

Key:
Mus musculus = experiment: Tmax in ICR mouse peritonitis model infected with methicillin resistant Staphylococcus aureus ATCC 27660 at 10 mg/kg, po administered as single dose through gavage by UPLC analysis; type: ADME, organism-based; conditions: in vivo
Summary of the method: (§1)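 Female ICR mice, single 10 mg/kg oral gavage in 25% DMSO/55% propylene glycol/20% PBS (2.5 mg/mL); n = 3 per time point; terminal blood 0.5–30 h; plasma protein-precipitated with acetonitrile containing internal standard, quantified by UPLC-UV or MRM against mouse-plasma calibration curve (0–50 μg/mL).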

Bacillus licheniformis = experiment: Antibacterial activity against Bacillus licheniformis ATCC 12759 incubated for 16 to 20 hrs by microdilution method; type: functional
Summary of the method: (§2)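 CLSI broth microdilution. 2-fold serial dilutions were made in cation-adjusted Mueller–Hinton broth, with 5% lysed horse blood added for Streptococcus strains, in triplicate. Inoculum 5×10^5 CFU/mL. Plates incubated 36 °C for 16–20 h. MIC taken as the lowest concentration visibly inhibiting growth.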

Streptococcus pyogenes = experiment: Antibacterial activity against Streptococcus pyogenes ATCC 49399 incubated for 16 to 20 hrs by microdilution method; type: functional; summary of the method: as §2
Staphylococcus aureus [1] = experiment: Antibacterial activity against vancomycin/methicillin-resistant Staphylococcus aureus VRS2 clinical isolate incubated for 16 to 20 hrs by microdilution method; type: functional
[2] = Terminal half life in ICR mouse peritonitis model infected with methicillin resistant Staphylococcus aureus ATCC 27660 at 10 mg/kg, po administered as single dose through gavage by UPLC analysis; type: ADME, organism-based; conditions: ICR, in vivo, read-out: beta t1/2; summary of the method: as §1
[3] = AUC (0 to last) in ICR mouse peritonitis model infected with methicillin resistant Staphylococcus aureus ATCC 27660 at 10 mg/kg, iv administered as single dose measured up to 8 hrs by UPLC analysis; type: ADME, organism-based; set-up: dose 10 mg/kg, time 0 - last, route intravenous; conditions: ICR, in vivo
Summary of the method: (§3)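 Fast PK: female ICR mice (n = 2 per time point) given single tail-vein iv injection at 5, 10 or 20 mg/kg in 25% DMSO/65% propylene glycol/10% water (2.5, 5 or 10 mg/mL); terminal cardiac blood at 5 min, 40 min, 2, 4, 8 h; plasma analysed by UPLC with internal standard calibration.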

[4] = AUC (0 to infinity) in ICR mouse peritonitis model infected with methicillin resistant Staphylococcus aureus ATCC 27660 at 10 mg/kg, po administered as single dose through gavage by UPLC analysis; type: ADME, organism-based; set-up: dose 10 mg/kg, route oral, time infinity; conditions: ICR, in vivo; summary of the method: as §1
[5] = AUC (0 to infinity) in ICR mouse peritonitis model infected with methicillin resistant Staphylococcus aureus ATCC 27660 at 10 mg/kg, iv administered as single dose by UPLC analysis; type: ADME, organism-based; set-up: dose 10 mg/kg, time infinity, route intravenous; conditions: ICR, in vivo
[6] = Clearance in ICR mouse peritonitis model infected with methicillin resistant Staphylococcus aureus ATCC 27660 at 10 mg/kg, iv administered as single dose measured up to 8 hrs by UPLC analysis; type: ADME, organism-based; conditions: in vivo; summary of the method: as §3
Enterococcus faecalis [7] = experiment: Antibacterial activity against methicillin-susceptible Enterococcus faecalis ATCC 29212 incubated for 16 to 20 hrs by microdilution method; type: functional; summary of the method: as §2
Staphylococcus aureus [8] = experiment: Antibacterial activity against methicillin resistant Staphylococcus aureus ATCC 27660 infected in iv dosed ICR mouse model of peritonitis assessed as mouse survival administered at 30 mins and 4.5 hrs post infection measured for 48 hrs; type: functional; conditions: ATCC 27660, iv
[9] = tested on: Staphylococcus epidermidis; experiment: Antibacterial activity against Staphylococcus epidermidis ATCC 35547 incubated for 16 to 20 hrs by microdilution method; type: functional; summary of the method: as §2
Staphylococcus aureus [10] = experiment: […] activity against methicillin-resistant Staphylococcus aureus NRS70; type: functional; conditions: read-out: MBC99.9
[11] = AUC (0 to last) in ICR mouse peritonitis model infected with methicillin resistant Staphylococcus aureus ATCC 27660 at 10 mg/kg, po administered as single dose through gavage measured after 30 hrs by UPLC analysis; type: ADME, organism-based; set-up: dose 10 mg/kg, time 0 - last, route oral; conditions: ICR, in vivo; summary of the method: as §1
[12] = Volume of distribution in ICR mouse peritonitis model infected with methicillin resistant Staphylococcus aureus ATCC 27660 at 10 mg/kg, iv administered as single dose measured up to 24 hrs by UPLC analysis; type: ADME, organism-based; conditions: ICR, in vivo
Acinetobacter baumannii = experiment: Antibacterial activity against Acinetobacter baumannii ATCC 17961 incubated for 16 to 20 hrs by microdilution method; type: functional; summary of the method: as §2
HepG2 = experiment: Cytotoxicity against human HepG2 cells incubated for 16 hrs by XTT assay; type: cell-based; conditions: HepG2, 16 h
Summary of the method: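 HepG2 cells were tested with an XTT viability read-out, in triplicate. IC50 was obtained by nonlinear regression.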

[13] = tested on: Staphylococcus haemolyticus; experiment: Antibacterial activity against Staphylococcus haemolyticus ATCC 29970 incubated for 16 to 20 hrs by microdilution method; type: functional
Bacillus cereus = experiment: Antibacterial activity against Bacillus cereus ATCC 13061 incubated for 16 to 20 hrs by microdilution method; type: functional; summary of the method: as §2
Staphylococcus aureus [14] = experiment: Antibacterial activity against mecA-positive multidrug resistant Staphylococcus aureus COL NRS100 incubated for 16 to 20 hrs by microdilution method; type: functional
Escherichia coli = experiment: Antibacterial activity against Escherichia coli ATCC 25922 incubated for 16 to 20 hrs by microdilution method; type: functional; summary of the method: as §2
Enterococcus faecium = experiment: Antibacterial activity against Enterococcus faecium NCTC 7171 incubated for 16 to 20 hrs by microdilution method; type: functional; summary of the method: as §2
Pseudomonas aeruginosa = experiment: Antibacterial activity against Pseudomonas aeruginosa […] incubated for 16 to 20 hrs by microdilution method; type: functional; summary of the method: as §2
[15] = Drug level in uninfected thighs of ICR mouse neutropenic thigh model of methicillin-resistant Staphylococcus aureus NRS70 infection at 20 mg/kg, sc tid administered every 8 hrs starting from 1 hr post infection and measured 7 hrs post last dose by UPLC analysis; type: ADME, organism-based; conditions: read-out: Drug uptake
Summary of the method: (§4)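 Neutropenic thigh model (cyclophosphamide 200 mg/kg ip, NRS70 im), sc doses at 1, 9 and 17 h; at 24 h cardiac blood and uninfected thigh taken (n = 8 per group); thigh homogenate supernatant and plasma acetonitrile-quenched with internal standard, analysed by UPLC with MRM detection.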

[16] = Hemolytic activity against human RBC at 64 ug/ml relative to control; type: ADME, cell-based, Erythrocyte; conditions: red blood cells, read-out: Activity
Summary of the method: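 Hemolysis was measured at a fixed 64 μg/mL on a 10% red-cell suspension from heparinized human blood. Triton-X served as the positive control, and results are given as percent hemolysis.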

[17] = Protein binding in human plasma at 10 uM after 6 hrs by UPLC based equillibrium dialysis method; type: ADME, cell-free; conditions: read-out: PPB (converted)
Enterococcus faecalis [18] = experiment: Antibacterial activity against vancomycin-resistant Enterococcus faecalis 99 clinical isolate incubated for 16 to 20 hrs by microdilution method; type: functional
[19] = Oral bioavailability in ICR mouse peritonitis model infected with methicillin resistant Staphylococcus aureus ATCC 27660 at 10 mg/kg administered as single dose through gavage by UPLC analysis; type: ADME, organism-based; conditions: ICR, in vivo; summary of the method: as §1
Staphylococcus aureus [20] = experiment: Antibacterial activity against mecA-positive multidrug resistant Staphylococcus aureus NRS120 incubated for 16 to 20 hrs by microdilution method; type: functional
Klebsiella pneumoniae = experiment: Antibacterial activity against Klebsiella pneumoniae ATCC 700603 incubated for 16 to 20 hrs by microdilution method; type: functional; summary of the method: as §2
[21] = Cmax in ICR mouse peritonitis model infected with methicillin resistant Staphylococcus aureus ATCC 27660 at 10 mg/kg, po administered as single dose through gavage measured at 1 hr post dose by UPLC analysis; type: ADME, organism-based; set-up: dose 10 mg/kg, route oral; conditions: in vivo
Staphylococcus aureus [22] = experiment: […] activity against multidrug resistant Staphylococcus aureus ATCC 27660; type: functional; conditions: read-out: MBC99.9
Klebsiella aerogenes = experiment: Antibacterial activity against Enterobacter aerogenes ATCC 35029 incubated for 16 to 20 hrs by microdilution method; type: functional; summary of the method: as §2
[23] = Terminal half life in ICR mouse peritonitis model infected with methicillin resistant Staphylococcus aureus ATCC 27660 at 10 mg/kg, iv administered as single dose by UPLC analysis; type: ADME, organism-based; conditions: ICR, in vivo, read-out: beta t1/2
Staphylococcus aureus [24] = experiment: Antibacterial activity against vancomycin/methicillin-resistant Staphylococcus aureus VRS1 clinical isolate incubated for 16 to 20 hrs by microdilution method; type: functional
[25] = Plasma concentration in ICR mouse neutropenic thigh model of methicillin-resistant Staphylococcus aureus NRS70 infection at 20 mg/kg, sc tid administered every 8 hrs starting from 1 hr post infection and measured 7 hrs post last dose by UPLC analysis; type: ADME, organism-based; summary of the method: as §4
Staphylococcus aureus [26] = experiment: Antibacterial activity against mecA-positive multidrug resistant Staphylococcus aureus NRS119 incubated for 16 to 20 hrs by microdilution method; type: functional
Staphylococcus aureus [27] = experiment: Antibacterial activity against methicillin-resistant Staphylococcus aureus NRS70 in ICR mouse neutropenic thigh infection model assessed as reduction in bacterial load at 20 mg/kg, sc tid administered every 8 hrs starting from 1 hr post infection and measured 7 hrs post last dose; type: functional, organism-based
Summary of the method: (§5)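 Female ICR mice (n = 8 per group) made neutropenic with ip cyclophosphamide 200 mg/kg at 4 days and 1 day pre-infection; 100 μL NRS70 (~1×10^6 CFU/mL in brain–heart infusion) injected im into right thigh; sc doses at 1, 9, 17 h; thighs harvested at 24 h, homogenized, plated in triplicate on LB agar; log10 CFU/g.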

Streptococcus oralis = experiment: Antibacterial activity against Streptococcus oralis ATCC 9811 incubated for 16 to 20 hrs by microdilution method; type: functional; summary of the method: as §2
Plasma = experiment: Drug level in plasma of ICR mouse neutropenic thigh model of methicillin-resistant Staphylococcus aureus NRS70 infection at 10 mg/kg, sc tid administered every 8 hrs starting from 1 hr post infection and measured 7 hrs post last dose by UPLC analysis; type: ADME, organism-based; conditions: in vivo, BLD = below limit of detection; summary of the method: as §4
Staphylococcus aureus [28] = experiment: […] activity against methicillin-susceptible Staphylococcus aureus ATCC 29213; type: functional; conditions: read-out: MBC99.9
[29] = Drug level in uninfected thighs of ICR mouse neutropenic thigh model of methicillin-resistant Staphylococcus aureus NRS70 infection at 10 mg/kg, sc tid administered every 8 hrs starting from 1 hr post infection and measured 7 hrs post last dose by UPLC analysis; type: ADME, organism-based; conditions: in vivo, BLD = below limit of detection; summary of the method: as §4
Staphylococcus aureus [30] = experiment: Antibacterial activity against methicillin-resistant Staphylococcus aureus NRS70 in ICR mouse neutropenic thigh infection model assessed as reduction in bacterial load at 10 mg/kg, sc tid administered every 8 hrs starting from 1 hr post infection and measured 7 hrs post last dose; type: functional, organism-based; summary of the method: as §5

N#Cc1ccc(/C=C/c2nc3ccccc3c(=O)n2-c2cccc(C(=O)O)c2)cc1
Tmax (Mus musculus): 1 h | MIC (Bacillus licheniformis): > 128 µg/mL | MIC (Streptococcus pyogenes): > 128 µg/mL | MIC (Staphylococcus aureus [1]): 2 µg/mL (≈ 5.08 µM) | half-life [2]: > 20 h | AUC(0-t) at 8 h [3]: 19700 ng·h/mL | AUC(0-inf) [4]: 12300 ng·h/mL | AUC(0-inf) [5]: 24300 ng·h/mL | clearance [6]: 6.9 mL/min/kg | MIC (Enterococcus faecalis [7]): > 128 µg/mL | ED50 (Staphylococcus aureus [8]): 9.4 mg/kg | MIC [9]: 1 µg/mL (≈ 2.54 µM) | MBC (Staphylococcus aureus [10]): 32 µg/mL (≈ 81.3 µM) | AUC(0-t) at 30 h [11]: 6800 ng·h/mL | Vd [12]: 0.3 L/kg | MIC (Acinetobacter baumannii): ≥ 16 µg/mL | IC50 (HepG2): 62.9 µg/mL (≈ 160 µM) | MIC [13]: 1 µg/mL (≈ 2.54 µM) | MIC (Bacillus cereus): > 128 µg/mL | MIC (Staphylococcus aureus [14]): 16 µg/mL (≈ 40.7 µM) | MIC (Escherichia coli): ≥ 16 µg/mL | MIC (Enterococcus faecium): > 128 µg/mL | MIC (Pseudomonas aeruginosa): ≥ 16 µg/mL | concentration at 7 h [15]: 24 ng/mL | hemolysis at 64 ug/ml [16]: < 1% | fraction unbound at 6 h, 10 µM [17]: 0.035 | MIC (Enterococcus faecalis [18]): > 128 µg/mL | bioavailability [19]: 50% | MIC (Staphylococcus aureus [20]): 8 µg/mL (≈ 20.3 µM) | MIC (Klebsiella pneumoniae): ≥ 16 µg/mL | Cmax [21]: 1300 ng/mL | MBC (Staphylococcus aureus [22]): 64 µg/mL (≈ 163 µM) | MIC (Klebsiella aerogenes): ≥ 16 µg/mL | half-life [23]: ≥ 20 h | MIC (Staphylococcus aureus [24]): 16 µg/mL (≈ 40.7 µM) | concentration at 7 h [25]: 1130 ng/mL | MIC (Staphylococcus aureus [26]): 8 µg/mL (≈ 20.3 µM) | Activity (Staphylococcus aureus [27]): inactive | MIC (Streptococcus oralis): > 128 µg/mL

CC(=O)NC[C@H]1CN(c2ccc(N3CCOCC3)c(F)c2)C(=O)O1 [LINEZOLID]
Cp (Plasma): BLD | MBC (Staphylococcus aureus [28]): 16 µg/mL (≈ 47.4 µM) | Drug uptake [29]: BLD | MIC [9]: 1 µg/mL (≈ 2.96 µM) | MBC (Staphylococcus aureus [10]): 8 µg/mL (≈ 23.7 µM) | MIC [13]: 2 µg/mL (≈ 5.93 µM) | Activity (Staphylococcus aureus [30]): Active | MIC (Enterococcus faecium): 2 µg/mL (≈ 5.93 µM) | MIC (Staphylococcus aureus [20]): 32 µg/mL (≈ 94.9 µM) | MBC (Staphylococcus aureus [22]): 16 µg/mL (≈ 47.4 µM) | MIC (Staphylococcus aureus [26]): 32 µg/mL (≈ 94.9 µM)
